Source: ChEMBL document CHEMBL5724801, “EUbOPEN Chemogenomics Library - Multiplex” (2024)
“And” between values parts separate entries of the source, which are not always exact repeats. Identical values can stand only once.

Test system: HEK-293T
Assay: Multiplex assay against HEK293T
Format: toxicity, cell-based
Settings: human
In short: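 Phenotypes for tubulin, mitochondrial mass and membrane permeability are expressed as per cents of healthy-nucleus cells. Cells were stained live at seeding with Hoechst33342, BioTracker Green Microtubule Cytoskeleton Dye, MitoTracker Red and Annexin V Alexa Fluor 680, then imaged after compound addition on a CQ1 microscope at 37°C and 5% CO2. Machine-learning gating in CellPathfinder separated Hoechst high-intensity objects from normal cells, divided normal cells by nuclear state (healthy, pyknosed, fragmented) and divided pyknosed cells into mitotic or apoptotic.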

[1] = 12 h, 1 µM, compound concentration 1 uM
[2] = 12 h, 10 µM, compound concentration 10 uM
[3] = 24 h, 1 µM, compound concentration 1 uM
[4] = 24 h, 10 µM, compound concentration 10 uM
[5] = 48 h, 1 µM, compound concentration 1 uM
[6] = 48 h, 10 µM, compound concentration 10 uM

SMILES: CC(=O)NCC(=O)N1[C@@H]2CC[C@H]1c1ccc(Nc3ncc(C(F)(F)F)c(NC4CCC4)n3)cc12 [PF-03814735]
- Population Apoptotic (%) [1]: 13.45% and 7.26%
- Population Fragmented Nuclei (%) [1]: 1.8% and 4%
- Population Hoechst High Intensity Objects (%) [1]: 0.36% and 0%
- Population Membrane Permeable-Phenotype (%) [1]: 0% and 5%
- Population Mitochondria Different-Phenotype (%) [1]: 42.86% and 15%
- Population Mitotic Cells (%) [1]: 86.55% and 92.74%
- Population Normal (%) [1]: 99.64% and 100%
- Population Pyknosed Nuclei (%) [1]: 42.81% and 82.67%
- Total Cell Count [1]: 279 and 150
- Population Apoptotic (%) [2]: 22.73% and 21.78%
- Population Fragmented Nuclei (%) [2]: 2.61% and 0.88%
- Population Hoechst High Intensity Objects (%) [2]: 0.65% and 0%
- Population Membrane Permeable-Phenotype (%) [2]: 0%
- Population Mitochondria Different-Phenotype (%) [2]: 27.87% and 27.27%
- Population Mitotic Cells (%) [2]: 77.27% and 78.22%
- Population Normal (%) [2]: 99.35% and 100%
- Population Pyknosed Nuclei (%) [2]: 57.52% and 89.38%
- Population Tubulin-Different-Phenotype (%) [2]: 75.41% and 45.45%
- Total Cell Count [2]: 154 and 113
- Population Apoptotic (%) [3]: 21.25% and 13.04%
- Population Fragmented Nuclei (%) [3]: 1.47% and 2.07%
- Population Healthy Nuclei (%) [3]: 75.07% and 34.48%
- Population Hoechst High Intensity Objects (%) [3]: 0%
- Population Membrane Permeable-Phenotype (%) [3]: 0.78% and 4%
- Population Mitochondria Different-Phenotype (%) [3]: 20.31% and 10%
- Population Mitotic Cells (%) [3]: 78.75% and 86.96%
- Population Normal (%) [3]: 100%
- Population Pyknosed Nuclei (%) [3]: 23.46% and 63.45%
- Total Cell Count [3]: 341 and 145
- Population Apoptotic (%) [4]: 65.09% and 50.43%
- Population Fragmented Nuclei (%) [4]: 0.99% and 0.8%
- Population Hoechst High Intensity Objects (%) [4]: 0%
- Population Membrane Permeable-Phenotype (%) [4]: 0%
- Population Mitochondria Different-Phenotype (%) [4]: 90.53% and 33.33%
- Population Mitotic Cells (%) [4]: 34.91% and 49.57%
- Population Normal (%) [4]: 100%
- Population Pyknosed Nuclei (%) [4]: 52.22% and 92%
- Total Cell Count [4]: 203 and 125
- Population Apoptotic (%) [5]: 15.15% and 12.5%
- Population Fragmented Nuclei (%) [5]: 5.66% and 2.01%
- Population Healthy Nuclei (%) [5]: 86.88% and 71.14%
- Population Hoechst High Intensity Objects (%) [5]: 0%
- Population Membrane Permeable-Phenotype (%) [5]: 3.65% and 1.89%
- Population Mitotic Cells (%) [5]: 84.85% and 87.5%
- Population Normal (%) [5]: 100%
- Total Cell Count [5]: 442 and 149
- Population Apoptotic (%) [6]: 68.24% and 37.78%
- Population Fragmented Nuclei (%) [6]: 2.53% and 2.44%
- Population Healthy Nuclei (%) [6]: 61.6% and 24.39%
- Population Hoechst High Intensity Objects (%) [6]: 0%
- Population Membrane Permeable-Phenotype (%) [6]: 0.68% and 0%
- Population Mitochondria Different-Phenotype (%) [6]: 97.95% and 76.67%
- Population Mitotic Cells (%) [6]: 31.76% and 62.22%
- Population Normal (%) [6]: 100%
- Population Pyknosed Nuclei (%) [6]: 35.86% and 73.17%
- Total Cell Count [6]: 237 and 123

SMILES: CCCCCC(O)/C=C/[C@H]1C(=O)CC(O)C1C/C=C\CCCC(=O)O (some centres not stated)
- Population Apoptotic (%) [1]: 29% and 39%
- Population Fragmented Nuclei (%) [1]: 8% and 7%
- Population Healthy Nuclei (%) [1]: 80% and 83%
- Population Hoechst High Intensity Objects (%) [1]: 8% and 6%
- Population Membrane Permeable-Phenotype (%) [1]: 0%
- Population Mitochondria Different-Phenotype (%) [1]: 44% and 56%
- Population Mitotic Cells (%) [1]: 70% and 60%
- Population Normal (%) [1]: 91% and 93%
- Population Pyknosed Nuclei (%) [1]: 11% and 9%
- Population Tubulin-Different-Phenotype (%) [1]: 23% and 20%
- Total Cell Count [1]: 409 and 383
- Population Apoptotic (%) [2]: 48% and 54%
- Population Fragmented Nuclei (%) [2]: 6%
- Population Healthy Nuclei (%) [2]: 79% and 77%
- Population Hoechst High Intensity Objects (%) [2]: 9% and 7%
- Population Membrane Permeable-Phenotype (%) [2]: 0%
- Population Mitochondria Different-Phenotype (%) [2]: 48% and 59%
- Population Mitotic Cells (%) [2]: 51% and 46%
- Population Normal (%) [2]: 90% and 92%
- Population Pyknosed Nuclei (%) [2]: 14% and 15%
- Population Tubulin-Different-Phenotype (%) [2]: 31% and 25%
- Total Cell Count [2]: 409 and 343
- Population Apoptotic (%) [3]: 40% and 44%
- Population Fragmented Nuclei (%) [3]: 8% and 7%
- Population Healthy Nuclei (%) [3]: 83% and 84%
- Population Hoechst High Intensity Objects (%) [3]: 3% and 7%
- Population Membrane Permeable-Phenotype (%) [3]: 1% and 0%
- Population Mitochondria Different-Phenotype (%) [3]: 22% and 41%
- Population Mitotic Cells (%) [3]: 59% and 55%
- Population Normal (%) [3]: 96% and 92%
- Population Pyknosed Nuclei (%) [3]: 8% and 7%
- Population Tubulin-Different-Phenotype (%) [3]: 11% and 14%
- Total Cell Count [3]: 611 and 492
- Population Apoptotic (%) [4]: 27% and 44%
- Population Fragmented Nuclei (%) [4]: 10% and 9%
- Population Healthy Nuclei (%) [4]: 75% and 77%
- Population Hoechst High Intensity Objects (%) [4]: 4% and 9%
- Population Membrane Permeable-Phenotype (%) [4]: 0%
- Population Mitochondria Different-Phenotype (%) [4]: 29% and 50%
- Population Mitotic Cells (%) [4]: 72% and 55%
- Population Normal (%) [4]: 95% and 90%
- Population Pyknosed Nuclei (%) [4]: 13%
- Population Tubulin-Different-Phenotype (%) [4]: 16% and 21%
- Total Cell Count [4]: 523 and 388
- Population Apoptotic (%) [5]: 29% and 30%
- Population Fragmented Nuclei (%) [5]: 12% and 13%
- Population Healthy Nuclei (%) [5]: 79% and 81%
- Population Hoechst High Intensity Objects (%) [5]: 1% and 3%
- Population Membrane Permeable-Phenotype (%) [5]: 1% and 2%
- Population Mitochondria Different-Phenotype (%) [5]: 20% and 19%
- Population Mitotic Cells (%) [5]: 70% and 69%
- Population Normal (%) [5]: 98% and 96%
- Population Pyknosed Nuclei (%) [5]: 7% and 5%
- Population Tubulin-Different-Phenotype (%) [5]: 8% and 7%
- Total Cell Count [5]: 864 and 775
- Population Apoptotic (%) [6]: 22% and 51%
- Population Fragmented Nuclei (%) [6]: 12% and 10%
- Population Healthy Nuclei (%) [6]: 79% and 80%
- Population Hoechst High Intensity Objects (%) [6]: 1% and 3%
- Population Membrane Permeable-Phenotype (%) [6]: 0%
- Population Mitochondria Different-Phenotype (%) [6]: 17% and 26%
- Population Mitotic Cells (%) [6]: 77% and 48%
- Population Normal (%) [6]: 98% and 96%
- Population Pyknosed Nuclei (%) [6]: 8%
- Population Tubulin-Different-Phenotype (%) [6]: 7% and 8%
- Total Cell Count [6]: 815 and 544
